Drawing on ChEMBL document CHEMBL1135127, “SAR and species/stereo-selective metabolism of the sorbitol dehydrogenase inhibitor, CP-470,711” (Bioorg Med Chem Lett, 2002), this text covers ED90, IC50 and Reversal for 8 compounds.

Test [1] has as its system Rattus norvegicus. Nature of the test: In vivo prevention of sciatic nerve fructose accumulation in streptozotocin diabetic rat by acute assay (tid x 4). The class given is functional. Put shortly:
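Streptozotocin-diabetic rats dosed three times daily, starting 4 h after STZ, to prevent sciatic nerve fructose accumulation. Activity is reported as ED90 in mg/kg/d.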

In test [2] the target is T1, Sorbitol dehydrogenase (Rattus norvegicus, UniProt P27867).
T1 sequence (P27867 whole entry): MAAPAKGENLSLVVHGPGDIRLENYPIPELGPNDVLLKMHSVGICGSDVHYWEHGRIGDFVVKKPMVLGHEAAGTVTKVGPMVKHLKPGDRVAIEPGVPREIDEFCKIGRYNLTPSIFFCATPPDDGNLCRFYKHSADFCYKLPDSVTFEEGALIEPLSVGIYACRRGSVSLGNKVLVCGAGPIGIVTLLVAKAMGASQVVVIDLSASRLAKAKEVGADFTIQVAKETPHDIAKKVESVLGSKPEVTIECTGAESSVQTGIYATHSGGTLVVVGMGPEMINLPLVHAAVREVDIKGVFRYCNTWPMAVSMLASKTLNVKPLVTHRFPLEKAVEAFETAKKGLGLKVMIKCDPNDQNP
Nature of the test: Inhibition of recombinant rat Sorbitol dehydrogenase.

In test [3] the target is T2, Sorbitol dehydrogenase (Homo sapiens, UniProt Q00796).
T2 sequence (Q00796 whole entry): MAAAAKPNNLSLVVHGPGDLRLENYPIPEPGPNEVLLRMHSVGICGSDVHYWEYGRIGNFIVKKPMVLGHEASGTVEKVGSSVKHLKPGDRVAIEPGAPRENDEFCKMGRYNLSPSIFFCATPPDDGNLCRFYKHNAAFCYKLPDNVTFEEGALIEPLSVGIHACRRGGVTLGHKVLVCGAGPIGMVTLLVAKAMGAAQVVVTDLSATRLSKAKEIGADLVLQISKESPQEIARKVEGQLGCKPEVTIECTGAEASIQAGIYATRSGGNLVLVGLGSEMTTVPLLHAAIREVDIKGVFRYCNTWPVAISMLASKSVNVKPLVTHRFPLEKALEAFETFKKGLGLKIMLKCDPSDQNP
Nature of the test: In vitro inhibition against human recombinant Sorbitol dehydrogenase.

The subject of test [4] is Rattus norvegicus. Kind of test: In vivo reversal of sciatic nerve fructose accumulation in streptozotocin rat by chronic assay at 1 mg/kg (qd x 5). The format is functional. The method, boiled down: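 Reversal design in STZ rats: once-daily dosing began 5 days after STZ. Sciatic nerve fructose was measured and activity expressed as % normalization at 1 mg/kg.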
Test [5] concerns the target T1, Sorbitol dehydrogenase. Kind of test: Inhibition of recombinant rat sorbitol dehydrogenase.
Test [6] concerns the target T2, Sorbitol dehydrogenase. Kind of test: In vitro inhibition against human recombinant sorbitol dehydrogenase.

Regarding `C[C@H](O)c1nccc(N2C[C@@H](C)N(c3ccnc([C@H](C)O)n3)[C@@H](C)C2)n1`, the ED90 with Rattus norvegicus [1] amounted to 0.7 mg/kg/day. Further, the concentration for half-maximal inhibition (IC50) at Sorbitol dehydrogenase [2] was 640 nM; on Sorbitol dehydrogenase [3] it was 831 nM. Besides, in the test with Rattus norvegicus [4], the Reversal is reported as 84%.
On to `CC(=O)c1nccc(N2C[C@@H](C)N(c3ccnc(C(C)=O)n3)[C@@H](C)C2)n1`, for which the half-maximal inhibitory concentration (IC50) on Sorbitol dehydrogenase [5] was determined as 227 nM; on Sorbitol dehydrogenase [6], 212 nM. For the same compound, the ED90 in the test on Rattus norvegicus [1] came to 0.9 mg/kg/day. Besides, in the test on Rattus norvegicus [4], the Reversal came out at 92%.
For `C[C@H](O)c1nccc(N2C[C@@H](C)N(c3ccnc([C@@H](C)O)n3)[C@@H](C)C2)n1`, the 50% inhibitory concentration (IC50) was 29 nM at Sorbitol dehydrogenase [5] and 33 nM on Sorbitol dehydrogenase [6]. In the test on Rattus norvegicus [1], this compound had an ED90 of 0.4 mg/kg/day. Further, the Reversal in the test with Rattus norvegicus [4] is recorded as 81%.
In the same order, the values of `CC(=O)c1nccc(N2[C@H](C)CN(c3ccnc([C@@H](C)O)n3)C[C@@H]2C)n1` are 5 nM, 6 nM, 0.5 mg/kg/day and 77%.
For `C[C@@H]1CN(c2ccnc([C@@H](C)O)n2)C[C@H](C)N1c1ccnc([C@@H](C)O)n1`, in that order: 17 nM, 10 nM, 0.2 mg/kg/day and 90%.
Take `C[C@H](O)c1nccc(N2[C@H](C)CN(c3ccnc([C@@H](C)O)n3)C[C@@H]2C)n1`: the ED90 with Rattus norvegicus [1] was 0.8 mg/kg/day. Besides, the concentration for half-maximal inhibition (IC50) at Sorbitol dehydrogenase [2] came to 27 nM; at Sorbitol dehydrogenase [3], 19 nM. The Reversal with Rattus norvegicus [4] was determined as 81%.
As to `CC(=O)c1nccc(N2C[C@@H](C)N(c3ccnc([C@@H](C)O)n3)[C@@H](C)C2)n1`, the IC50 on Sorbitol dehydrogenase [5] is 18 nM; on Sorbitol dehydrogenase [6] it was 19 nM. In the test with Rattus norvegicus [1], this compound yielded an ED90 of 0.2 mg/kg/day. For the same compound, the Reversal with Rattus norvegicus [4] came out at 94%.
`CC(O)c1nccc(N2C[C@@H](C)N(c3ccnc(C(C)O)n3)[C@@H](C)C2)n1` (some centres not stated) yielded an ED90 in the test on Rattus norvegicus [1] of 0.6 mg/kg/day. For the same compound, the figures for the IC50 on Sorbitol dehydrogenase [2] and on Sorbitol dehydrogenase [3] were 8 nM and 28 nM, respectively. The Reversal in the test with Rattus norvegicus [4] worked out at 92%.
